# Tests used:
# HT-29 [1] = assay: Cytotoxicity against human HT-29 cells after 72 hrs by MTT assay; conditions: HT-29, 72 h
# [2] = Cytotoxicity against human U87MG cells after 72 hrs by MTT assay; type: functional, cell-based, U-87MG ATCC; conditions: U-87 MG
# In short: (§1)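 Cells were grown in MEM with 10% FBS and seeded at about 4×10^3 cells per well, then held 24 h at 37 °C in 5% CO2. Compounds were added and the cells cultured 72 h. MTT was added to 5 µg/mL final for 4 h at 37 °C, and the formazan was dissolved in DMSO. IC50 is the mean of three determinations.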
# A549 [3] = assay: Cytotoxicity against human A549 cells after 72 hrs by MTT assay; type: functional, cell-based; conditions: A549, 72 h; in short: as §1
# [4] = Cytotoxicity against human H460 cells after 72 hrs by MTT assay; conditions: NCI-H460, 72 h
# [5] = Cytotoxicity against human MKN45 cells after 72 hrs by MTT assay; conditions: MKN-45, 72 h
# [6] = target: Hepatocyte growth factor receptor (Homo sapiens, UniProt P08581); assay: Inhibition of c-Met (unknown origin) using poly (Glu, Tyr) 4:1 after 30 mins by HTRF assay
# U-87 MG = assay: Ratio of foretinib IC50 to compound IC50 for human U87MG cells after 72 hrs by MTT assay; type: functional, U-87MG ATCC
# HT-29 [7] = assay: Ratio of foretinib IC50 to compound IC50 for human HT-29 cells after 72 hrs by MTT assay; type: functional
# [8] = target: T1, Receptor-type tyrosine-protein kinase FLT3 (Homo sapiens, UniProt P36888); assay: Inhibition of Flt-3 (unknown origin) using poly (Glu, Tyr) 4:1 after 30 mins by HTRF assay
# T1 sequence (P36888 whole entry): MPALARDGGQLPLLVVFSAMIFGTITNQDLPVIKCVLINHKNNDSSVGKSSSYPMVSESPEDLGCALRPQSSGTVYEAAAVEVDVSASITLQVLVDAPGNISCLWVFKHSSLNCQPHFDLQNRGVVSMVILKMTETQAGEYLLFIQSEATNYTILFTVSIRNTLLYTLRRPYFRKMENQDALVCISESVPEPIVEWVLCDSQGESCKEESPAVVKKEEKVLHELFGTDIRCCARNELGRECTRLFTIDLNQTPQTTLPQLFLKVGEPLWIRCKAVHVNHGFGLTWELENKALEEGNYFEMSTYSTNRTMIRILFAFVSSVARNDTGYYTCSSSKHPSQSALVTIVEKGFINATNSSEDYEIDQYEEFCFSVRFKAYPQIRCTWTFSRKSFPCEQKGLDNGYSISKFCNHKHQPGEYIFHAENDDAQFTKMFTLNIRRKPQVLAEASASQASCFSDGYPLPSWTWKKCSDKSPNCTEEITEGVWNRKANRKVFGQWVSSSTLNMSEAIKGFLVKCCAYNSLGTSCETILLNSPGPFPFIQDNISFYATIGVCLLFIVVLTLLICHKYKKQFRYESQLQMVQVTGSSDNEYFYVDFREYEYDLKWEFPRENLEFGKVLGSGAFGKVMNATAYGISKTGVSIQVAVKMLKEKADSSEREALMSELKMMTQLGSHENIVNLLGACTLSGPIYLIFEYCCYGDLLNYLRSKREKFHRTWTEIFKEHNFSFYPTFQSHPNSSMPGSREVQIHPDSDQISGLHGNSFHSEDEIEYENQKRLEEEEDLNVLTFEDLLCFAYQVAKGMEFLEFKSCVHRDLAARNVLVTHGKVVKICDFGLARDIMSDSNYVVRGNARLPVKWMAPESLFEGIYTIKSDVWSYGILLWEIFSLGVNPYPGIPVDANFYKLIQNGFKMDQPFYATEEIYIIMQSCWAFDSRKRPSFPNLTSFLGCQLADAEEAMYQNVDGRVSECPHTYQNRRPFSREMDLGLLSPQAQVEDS
# In short: (§2)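 HTRF assay using purified tyrosine kinase proteins in 50 mM HEPES pH 7.0 with DTT, MgCl2, MnCl2 and 0.1% NaN3. The substrate was poly(Glu,Tyr) 4:1 at 20 µg/mL, and ATP was added as a 10 mM solution. Compounds were diluted in 1% DMSO. Reactions ran 30 min at 25 °C and were stopped with Streptavidin-XL665 and Tk antibody cryptate.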
# [9] = target: Platelet-derived growth factor receptor beta (Homo sapiens, UniProt P09619); assay: Inhibition of PDGFRbeta (unknown origin) using poly (Glu, Tyr) 4:1 after 30 mins by HTRF assay; in short: as §2
# A549 [10] = assay: Ratio of foretinib IC50 to compound IC50 for human A549 cells after 72 hrs by MTT assay; type: functional
# [11] = Ratio of foretinib IC50 to compound IC50 for human H460 cells after 72 hrs by MTT assay; type: functional
# [12] = target: Mast/stem cell growth factor receptor Kit (Homo sapiens, UniProt P10721); assay: Inhibition of c-Kit (unknown origin) using poly (Glu, Tyr) 4:1 after 30 mins by HTRF assay; in short: as §2
# [13] = target: Epidermal growth factor receptor (Homo sapiens, UniProt P00533); assay: Inhibition of EGFR (unknown origin) using poly (Glu, Tyr) 4:1 after 30 mins by HTRF assay; in short: as §2
# [14] = target: Vascular endothelial growth factor receptor 2 (Homo sapiens, UniProt P35968); assay: Inhibition of VEGFR2 (unknown origin) using poly (Glu, Tyr) 4:1 after 30 mins by HTRF assay; in short: as §2
Structure (SMILES),IC50 (HT-29 [1]),IC50 [2],IC50 (A549 [3]),IC50 [4],IC50 [5],IC50 [6],Ratio IC50 (U-87 MG),Ratio IC50 (HT-29 [7]),IC50 [8],IC50 [9],Ratio IC50 (A549 [10]),Ratio IC50 [11],IC50 [12],IC50 [13],IC50 [14]
COc1cc2c(Oc3ccc(N/C=C4\C(=O)NC(=O)N(c5ccccc5)C4=O)cc3F)ccnc2cc1OCCCN1CCC(C)CC1,280 nM,1420 nM,390 nM,170 nM,46 nM,3.84 nM,–,–,–,–,–,–,–,–,–
COc1cc2c(Oc3ccc(N/C=C4\C(=O)NC(=O)N(c5ccc(C)cc5)C4=O)cc3F)ccnc2cc1OCCCN1CCCC1,130 nM,640 nM,72 nM,51 nM,57 nM,1.15 nM,1.7,1.2,496 nM,531 nM,1.8,3.7,652 nM,> 100000 nM,384 nM
COc1cc2c(Oc3ccc(N/C=C4\C(=O)NC(=O)N(c5ccc(F)cc5F)C4=O)cc3F)ccnc2cc1OCCCN1CCN(C)CC1,1500 nM,1600 nM,380 nM,1170 nM,510 nM,8.35 nM,–,–,–,–,–,–,–,–,–
COc1cc2c(Oc3ccc(N/C=C4\C(=O)NC(=O)N(c5ccc(F)c(Cl)c5)C4=O)cc3F)ccnc2cc1OCCCN1CCN(C)CC1,150 nM,750 nM,310 nM,76 nM,66 nM,3.15 nM,–,–,–,–,–,–,–,–,–
COc1cc2c(Oc3ccc(N/C=C4\C(=O)NC(=O)N(c5ccc(F)c(Cl)c5)C4=O)cc3F)ccnc2cc1OCCCN1CCOCC1,280 nM,580 nM,270 nM,120 nM,110 nM,5.14 nM,–,–,–,–,–,–,–,–,–
COc1cc2c(Oc3ccc(N/C=C4\C(=O)NC(=O)N(c5ccc(F)c(Cl)c5)C4=O)cc3F)ccnc2cc1OCCCN1CCCC1,190 nM,680 nM,190 nM,54 nM,72 nM,2.38 nM,–,–,–,–,–,–,–,–,–
COc1cc2c(Oc3ccc(N/C=C4\C(=O)NC(=O)N(c5ccc(C)cc5)C4=O)cc3F)ccnc2cc1OCCCN1CCN(C)CC1,490 nM,3200 nM,430 nM,70 nM,160 nM,2.68 nM,–,–,–,–,–,–,–,–,–
COc1cc2c(Oc3ccc(N/C=C4\C(=O)NC(=O)N(c5ccccc5)C4=O)cc3F)ccnc2cc1OCCCN1CCOCC1,350 nM,4800 nM,930 nM,260 nM,310 nM,4.57 nM,–,–,–,–,–,–,–,–,–
COc1cc2c(Oc3ccc(N/C=C4\C(=O)NC(=O)N(c5ccc(C)cc5)C4=O)cc3F)ccnc2cc1OCCCN1CCCCC1,120 nM,1500 nM,380 nM,100 nM,190 nM,2.58 nM,–,–,–,–,–,–,–,–,–
